Reference: ChEMBL document CHEMBL1137359, “Potent and orally bioavailable 8-bicyclo[2.2.2]octylxanthines as adenosine A1 receptor antagonists” (J Med Chem, 2006)
Converted amounts (≈) assume the structure as drawn.

What was measured:
[1] = biological target: T1, Adenosine receptor A1 (Homo sapiens, UniProt P30542); assay: Displacement of [125I]ABA from human adenosine A1 receptor expressed in CHOK1 cells; format: cell-based, CHO-K1
T1 sequence (P30542 whole entry): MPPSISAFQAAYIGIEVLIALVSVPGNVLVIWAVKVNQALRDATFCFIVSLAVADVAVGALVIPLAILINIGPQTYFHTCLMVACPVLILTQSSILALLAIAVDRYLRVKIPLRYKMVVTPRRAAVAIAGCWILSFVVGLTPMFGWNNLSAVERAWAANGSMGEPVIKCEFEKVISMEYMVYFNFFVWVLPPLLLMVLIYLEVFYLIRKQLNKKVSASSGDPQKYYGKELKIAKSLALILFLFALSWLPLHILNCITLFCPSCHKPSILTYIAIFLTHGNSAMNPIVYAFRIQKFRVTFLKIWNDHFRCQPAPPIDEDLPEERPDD
Outline: (§1)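 Membranes from stably transfected CHO-K1 (hA1) or HEK (hA2A, hA2B, hA3) cells, 2 h at room temperature in 50 mM HEPES pH 7.4, 1 mM EDTA, 5 mM MgCl2, 1 U/mL adenosine deaminase. 5% DMSO final except hA3. Full curves 10^-11–10^-5 M, seven concentrations, four determinations each. Filtration, γ-counting, Ki derived.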

[2] = biological target: T2, Adenosine receptor A2a (Homo sapiens, UniProt P29274); assay: Displacement of [125I]ZM-241385 from human adenosine A2A receptor expressed in HEK cells; format: cell-based, HEK293; outline: as §1
T2 sequence (P29274 whole entry): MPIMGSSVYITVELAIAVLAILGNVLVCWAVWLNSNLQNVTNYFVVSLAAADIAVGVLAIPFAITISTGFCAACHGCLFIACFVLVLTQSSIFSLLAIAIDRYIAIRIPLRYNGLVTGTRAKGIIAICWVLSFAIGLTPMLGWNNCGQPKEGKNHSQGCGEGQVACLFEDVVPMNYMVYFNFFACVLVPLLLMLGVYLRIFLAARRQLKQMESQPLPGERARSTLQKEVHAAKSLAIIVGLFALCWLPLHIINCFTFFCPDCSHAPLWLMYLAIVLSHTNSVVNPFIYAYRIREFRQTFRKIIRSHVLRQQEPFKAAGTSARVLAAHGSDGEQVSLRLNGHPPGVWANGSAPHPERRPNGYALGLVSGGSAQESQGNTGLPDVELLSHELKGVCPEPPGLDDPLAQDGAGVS

[3] = biological target: T3, Adenosine receptor A2b (Homo sapiens) (UniProt P29275); assay: Displacement of [125I]3-(4-aminobenzyl)-8-phenyloxyacetate-1-propyl-xanthine from human adenosine A2B receptor expressed in HEK cells relative to control; format: cell-based; design: concentration or dose not given beside the values; conditions: HEK293
T3 sequence (whole entry): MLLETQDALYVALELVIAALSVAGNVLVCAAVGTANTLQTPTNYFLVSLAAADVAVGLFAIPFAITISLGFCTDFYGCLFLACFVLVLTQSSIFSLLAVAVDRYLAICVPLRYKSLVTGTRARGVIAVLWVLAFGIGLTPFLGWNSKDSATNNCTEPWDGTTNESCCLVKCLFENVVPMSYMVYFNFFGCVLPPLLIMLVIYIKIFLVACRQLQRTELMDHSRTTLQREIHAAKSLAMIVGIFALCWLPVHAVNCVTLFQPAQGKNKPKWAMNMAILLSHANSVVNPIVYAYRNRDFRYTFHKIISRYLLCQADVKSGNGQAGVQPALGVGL
Outline: (§2)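 Single-point screen at 1 µM antagonist, run in duplicate, on transfected-cell membranes: CHO-K1 (hA1), HEK (hA2A, hA2B, hA3). 2 h at room temperature in 50 mM HEPES pH 7.4, 1 mM EDTA, 5 mM MgCl2, 1 U/mL adenosine deaminase; 5% DMSO except hA3. Nonspecific binding with 50 µM XAC, or 10 µM BW-1433 for hA3. Result is % radioligand bound relative to control.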

[4] = biological target: T4, Adenosine receptor A3 (Homo sapiens) (UniProt P0DMS8); assay: Displacement of [125I]ABA from human adenosine A3 receptor expressed in HEK cells relative to control; format: cell-based; design: concentration or dose not given beside the values; conditions: HEK293; outline: as §2
T4 sequence (whole entry): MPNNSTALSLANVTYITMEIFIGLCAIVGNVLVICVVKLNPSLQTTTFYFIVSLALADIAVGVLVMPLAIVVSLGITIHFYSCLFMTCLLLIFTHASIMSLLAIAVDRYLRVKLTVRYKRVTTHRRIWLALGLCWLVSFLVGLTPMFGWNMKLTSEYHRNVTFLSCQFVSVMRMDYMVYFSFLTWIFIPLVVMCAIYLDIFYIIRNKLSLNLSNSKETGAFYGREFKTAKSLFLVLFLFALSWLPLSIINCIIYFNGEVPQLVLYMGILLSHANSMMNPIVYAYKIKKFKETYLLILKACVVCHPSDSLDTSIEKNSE

[5] = biological target: Adenosine receptors; A1 & A2a (Homo sapiens) (UniProt P30542+P29274); assay: Selectivity for human adenosine A1 receptor over human adenosine A2A receptor; format: protein assay
Chain of Adenosine receptors; A1 & A2a (Homo sapiens) (P29274 whole entry, looked up, one chain of several): as the sequence (P29274 whole entry) above

[6] = biological target: T5, Adenosine receptor A1 (Homo sapiens) (UniProt P30542); assay: Displacement of [125I]ABA from human adenosine A1 receptor expressed in CHOK1 cells relative to control; format: cell-based; design: concentration or dose not given beside the values; conditions: CHO-K1; outline: as §2
T5 sequence (whole entry): T1 sequence (P30542 whole entry)

[7] = biological target: T2, Adenosine receptor A2a; assay: Displacement of [125I]ZM-241385 from human adenosine A2A receptor expressed in HEK cells relative to control; format: cell-based; design: concentration or dose not given beside the values; conditions: HEK293; outline: as §2
[8] = biological target: T6, Adenosine receptor A3 (Homo sapiens, UniProt P0DMS8); assay: Displacement of [125I]ABA from human adenosine A3 receptor expressed in HEK cells; format: cell-based, HEK293
T6 sequence (P0DMS8 whole entry): T4 sequence (whole entry)
Outline: as §1, with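 “hA3. Radioligands: 0.3 nM (hA1) or 0.6 nM (hA3) 125I-ABA, 0.7 nM 125I-ZM241385, 0.5 nM A2B ligand.” for “hA3.”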

[9] = biological target: T7, Adenosine receptor A1 (Rattus norvegicus, UniProt P25099); assay: Displacement of [3H]CPX from rat brain cortex adenosine A1 receptor
T7 sequence (P25099 whole entry): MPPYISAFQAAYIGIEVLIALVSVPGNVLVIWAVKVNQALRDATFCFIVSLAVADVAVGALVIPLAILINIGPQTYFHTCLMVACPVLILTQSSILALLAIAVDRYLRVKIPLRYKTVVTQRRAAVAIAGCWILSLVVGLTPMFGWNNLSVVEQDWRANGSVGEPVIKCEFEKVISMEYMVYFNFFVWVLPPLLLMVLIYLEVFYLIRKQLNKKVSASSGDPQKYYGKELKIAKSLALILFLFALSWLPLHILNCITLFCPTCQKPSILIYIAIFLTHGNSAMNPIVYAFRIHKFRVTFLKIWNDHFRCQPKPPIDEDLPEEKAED
Outline: (§3)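 Crude membranes (10-20 µg protein) from rat brain cortex (A1, 2 nM 3H-CPX) or striatum (A2A, 0.5-1.2 nM 3H-ZM241385) incubated 90 min at room temperature in 50 mM Tris-HCl pH 7.4 with 2 U/mL adenosine deaminase. Stopped with ice-cold buffer, then vacuum filtration and scintillation counting. Ki from concentration-response displacement.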

[10] = biological target: Adenosine receptor A2a (Rattus norvegicus, UniProt P30543); assay: Displacement of [3H]ZM-241385 from rat brain striatum adenosine A2A receptor; outline: as §3
Chain of Adenosine receptor A2a (Rattus norvegicus, UniProt P30543) (P30543 whole entry): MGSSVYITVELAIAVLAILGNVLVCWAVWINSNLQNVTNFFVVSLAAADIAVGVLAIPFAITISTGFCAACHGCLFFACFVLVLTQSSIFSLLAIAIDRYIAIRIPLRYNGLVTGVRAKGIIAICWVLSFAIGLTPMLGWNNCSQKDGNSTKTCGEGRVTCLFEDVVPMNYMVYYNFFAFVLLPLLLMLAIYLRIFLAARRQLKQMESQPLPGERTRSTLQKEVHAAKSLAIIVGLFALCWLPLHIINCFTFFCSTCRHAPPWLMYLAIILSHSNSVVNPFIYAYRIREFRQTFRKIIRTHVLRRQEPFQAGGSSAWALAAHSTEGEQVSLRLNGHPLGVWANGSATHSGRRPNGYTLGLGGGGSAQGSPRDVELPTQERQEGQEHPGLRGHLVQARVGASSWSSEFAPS

[11] = Aqueous solubility of the compound; format: physicochemical; conditions: water
Outline: (§4)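 Solubility of each compound measured in sterile water for injection, 0.9% saline, 5% dextrose in water, ethanol and octanol; values in mg/mL from duplicate determinations per solvent, individual values varying <5%.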

[12] = Solubility in 0.9% saline; format: physicochemical; outline: as §4
[13] = Solubility in 5% dextrose in water; format: physicochemical; outline: as §4
[14] = Solubility in ethanol; format: physicochemical; outline: as §4
[15] = Solubility in octanol; format: physicochemical; outline: as §4
[16] = biological target: T8, Adenosine receptor A2b (Homo sapiens, UniProt P29275); assay: Displacement of [125I]3-(4-aminobenzyl)-8-phenyloxyacetate-1-propyl-xanthine from human adenosine A2B receptor expressed in HEK cells; format: cell-based, HEK293; outline: as §1
T8 sequence (P29275 whole entry): T3 sequence (whole entry)

Ki [1] | Ki [2] | Activity [3] | Activity [4] | Ratio Ki [5] | other results | SMILES
0.015 µM | 0.799 µM | 14% | 76% | 53 | – | CCCn1c(=O)c2nc([C@]34CC[C@](C=O)(CC3)CC4)[nH]c2n(CCC)c1=O
0.012 µM | 0.168 µM | 16% | 91% | 14 | – | CCCn1c(=O)c2nc([C@H]3CC[C@H](C(=O)NCCN(C)C)CC3)[nH]c2n(CCC)c1=O
– | – | 48% | 88% | – | Activity [6]: 60%; Activity [7]: 99% | CCCn1c(=O)c2nc([C@H]3CC[C@H](C(=O)N4CCOCC4)CC3)[nH]c2n(CCC)c1=O
0.012 µM | – | – | – | – | Ki [8]: 4.81 µM; Ki [9]: 0.0007 µM; Ki [10]: 1.25 µM; solubility [11]: 460 µg/mL (≈ 1340 µM); solubility [12]: 430 µg/mL (≈ 1250 µM); solubility [13]: 250 µg/mL (≈ 726 µM); solubility [14]: 85300 µg/mL (≈ 248000 µM); solubility [15]: 4600 µg/mL (≈ 13400 µM) | CCCn1c(=O)c2[nH]c([C@H]3CC4C[C@@H]3[C@H]3O[C@@H]43)nc2n(CCC)c1=O
0.109 µM | 2.96 µM | – | – | – | – | CCCn1c(=O)c2[nH]c([C@H]3CC[C@H](NC(=O)OCc4ccccc4)CC3)nc2n(CCC)c1=O
– | – | – | – | – | Ki [9]: 0.0225 µM; Ki [10]: 8.96 µM | CCCn1c(=O)c2nc([C@]34CC[C@](CC(=O)O)(CC3)CC4)[nH]c2n(CCC)c1=O
– | – | 18% | 77% | 8 | – | CCCn1c(=O)c2nc([C@H]3CC[C@H](CO)CC3)[nH]c2n(CCC)c1=O
0.096 µM | 7.82 µM | 41% | 100% | 81 | – | CCCn1c(=O)c2nc([C@]34CC[C@](C(=O)N5CCC(C(=O)O)CC5)(CC3)CC4)[nH]c2n(CCC)c1=O
0.022 µM | 1.4 µM | – | – | 63 | Ki [16]: 0.505 µM; Ki [8]: > 10 µM | CCCn1c(=O)c2nc([C@]34CC[C@](C(=O)NCCC(=O)OC)(CC3)CC4)[nH]c2n(CCC)c1=O
0.006 µM | 0.132 µM | 3% | 79% | 22 | – | CCCn1c(=O)c2nc([C@]34CC[C@](C(=O)NCCN(C)C)(CC3)CC4)[nH]c2n(CCC)c1=O
0.171 µM | 2.72 µM | 28% | 95% | 16 | – | CCCn1c(=O)c2nc([C@H]3CC[C@H](COCc4ccccc4)CC3)[nH]c2n(CCC)c1=O
– | – | 38% | 100% | – | Activity [6]: 45%; Activity [7]: 92% | CCCn1c(=O)c2nc([C@H]3CC[C@H](NC(C)=O)CC3)[nH]c2n(CCC)c1=O
– | – | 30% | 100% | – | Activity [6]: 23%; Activity [7]: 69% | CCCn1c(=O)c2nc(C3CCC(NC(=O)OCc4ccccc4)CC3)[nH]c2n(CCC)c1=O (mixture of isomers)
0.008 µM | 0.681 µM | – | – | 85 | Ki [16]: 0.207 µM; Ki [8]: 6.7 µM | CCCn1c(=O)c2nc([C@]34CC[C@](C(=O)NCC(=O)OC)(CC3)CC4)[nH]c2n(CCC)c1=O
– | – | 69% | 88% | – | Activity [6]: 31%; Activity [7]: 75% | CCCn1c(=O)c2nc([C@H]3CC[C@H](C(=O)O)CC3)[nH]c2n(CCC)c1=O
0.049 µM | 7.88 µM | 53% | 70% | 161 | – | CCCn1c(=O)c2nc([C@]34CC[C@](C(=O)NCC(=O)O)(CC3)CC4)[nH]c2n(CCC)c1=O
– | – | 24% | 86% | 27 | – | CCCn1c(=O)c2nc([C@H]3CC[C@H](NC(=O)OCc4ccccc4)CC3)[nH]c2n(CCC)c1=O
0.112 µM | > 10 µM | – | 88% | > 89 | Ki [16]: 0.296 µM | CCCn1c(=O)c2nc([C@]34CC[C@](C(=O)N(C)CC(=O)OC)(CC3)CC4)[nH]c2n(CCC)c1=O
0.009 µM | 0.912 µM | – | – | – | – | CCCn1c(=O)c2[nH]c([C@]34CC[C@](C(=O)OC)(CC3)CC4)nc2n(CCC)c1=O
– | – | 100% | 100% | – | Activity [6]: 25%; Activity [7]: 79% | CCCCC[C@]12CC[C@](c3nc4c(=O)n(CCC)c(=O)n(CCC)c4[nH]3)(CC1)CC2
– | – | 39% | 100% | – | Activity [6]: 46%; Activity [7]: 70% | CCCn1c(=O)c2nc([C@H]3CC[C@H](C(=O)N(CC)CC)CC3)[nH]c2n(CCC)c1=O
– | – | 46% | 100% | – | Activity [6]: 60%; Activity [7]: 63% | CCCn1c(=O)c2nc([C@H]3CC[C@@H](NC(C)=O)CC3)[nH]c2n(CCC)c1=O
0.016 µM | 0.414 µM | 27% | 73% | 26 | – | CCCn1c(=O)c2nc([C@]34CC[C@](CO)(CC3)CC4)[nH]c2n(CCC)c1=O
0.041 µM | 0.313 µM | – | – | – | – | CCCn1c(=O)c2[nH]c([C@H]3CC[C@H](CO)CC3)nc2n(CCC)c1=O
– | – | 19% | 44% | 101 | – | CCCn1c(=O)c2nc([C@]34CC[C@](C(=O)OC)(CC3)CC4)[nH]c2n(CCC)c1=O
0.0096 µM | 3.33 µM | – | 100% | 333 | Ki [16]: 0.1 µM | CCCn1c(=O)c2nc([C@]34CC[C@](/C=C/C(=O)O)(CC3)CC4)[nH]c2n(CCC)c1=O
0.046 µM | 2.26 µM | 11% | 93% | 49 | – | CCCCNC(=O)[C@H]1CC[C@H](c2nc3c(=O)n(CCC)c(=O)n(CCC)c3[nH]2)CC1
